Assay [1] concerns Jurkat. The assay can be described thus: Growth inhibition of human Jurkat cells. The format is functional, cell-based.
Assay [2] relates to Jurkat. The assay can be described thus: Growth inhibition of human Jurkat cells at 50 ug/mL. The class given is functional.
The subject of assay [3] is Jurkat. The assay can be described thus: Cytotoxicity against human Jurkat cells in presence and relative to TRAIL. The class given is functional, cell-based. A digest of the protocol:
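Jurkat cell proliferation test run with each isolate in combination with TRAIL, to measure enhancement of TRAIL cytotoxicity; values expressed relative to the cell proliferation rate at 0.125.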

In assay [4] the test system is Jurkat. The assay can be described thus: Cytotoxicity against human Jurkat cells in presence and relative to TRAIL at 50 ug/mL. The class given is functional. The gist of the method:
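Proliferation assay in Jurkat cells exposed to each isolated alkaloid together with TRAIL. Results are expressed relative to the cell proliferation rate at […].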

Values after ≈ are worked out from the molar mass of the structure shown. Bounds are passed on as bounds.

Broadly, the IC50 is the point on the concentration scale where inhibition reaches its midpoint. Read a high IC50 as weaker potency. By inhibition is commonly meant the percentage by which the read-out fell short of the control. A high value points to a strong effect.

On to `C[N+](C)(C)[C@H](Cc1c[nH]c2ccccc12)C(=O)[O-]` [HYPAPHORINE], for which the half-maximal inhibitory concentration (IC50) in assay [1] and in assay [3] was over 50 µg/mL throughout. Besides, the inhibition at 50 µg/mL in assay [2] came to 5.8%; in assay [4] it was 20%.
Take `CC[C@]1(O)C[C@H]2CN(CCc3c([nH]c4ccccc34)[C@@](C(=O)OC)(c3cc4c(cc3OC)N(C=O)[C@H]3[C@@](O)(C(=O)OC)[C@H](OC(C)=O)[C@]5(CC)C=CCN6CC[C@]43[C@@H]65)C2)C1` [VINCRISTINE]: 0.0031 µg/mL (≈ 0.00376 µM) corresponded to half-maximal inhibition in assay [1] (IC50).
Take `COc1cc2c(cc1O[C@@H]1O[C@H](CO)[C@@H](O)[C@H](O)[C@H]1O)CCN1CC=C3C=C[C@H](OC)C[C@]321` [GRYCOERYSODINE]: the values for the IC50 in assay [1] and in assay [3] were over 50 µg/mL and 44 µg/mL (≈ 95.3 µM), respectively. In addition, 50 µg/mL produced 4.7% inhibition in assay [2].
For the compound `COC(=O)c1cc2c(cn1)CCN1CC=C3C=C[C@H](OC)C[C@]321` [ERYMELANTHINE], the IC50 in assay [1] and in assay [3] was over 50 µg/mL each time. Moreover, the figures for the inhibition at 50 µg/mL in assay [2] and in assay [4] were 1.1% and 24.2%, respectively.
With `COc1cc2c(cc1O)CCN1CC=C3C=C[C@H](OC)C[C@]321` [ERYSODINE], the IC50 in assay [1] came to 10.8 µg/mL (≈ 36.1 µM); in assay [3] it was 4.9 µg/mL (≈ 16.4 µM).
For the compound `CO[C@H]1C=CC2=CCN3CCc4cc5c(cc4[C@]23C1)OCO5` [ERYTHRALINE], the IC50 amounted to 23 µg/mL (≈ 77.3 µM) in assay [1] and 5 µg/mL (≈ 16.8 µM) in assay [3].
Turning to `COc1cc2c(cc1O)CC[N+]1([O-])CC=C3C=C[C@H](OC)C[C@]321` (stereo not given in full), the IC50 in assay [1] and in assay [3] was over 50 µg/mL in each case. For the same compound, the values for the inhibition at 50 µg/mL in assay [2] and in assay [4] were 2.4% and 18.9%, respectively.
`O=c1cc(-c2ccc(O)cc2)oc2cc(O)cc(O)c12` [APIGENIN]: the values for the IC50 in assay [1] and in assay [3] were 30 µg/mL (≈ 111 µM) and 6.7 µg/mL (≈ 24.8 µM), respectively.
In the case of `COc1cc2c(cc1OC)[C@]13C[C@@H](OC)C=CC1=CCN3CC2` [ERYSOTRINE], the IC50 in assay [1] was over 50 µg/mL; in assay [3], 7.2 µg/mL (≈ 23 µM). In addition, testing at 50 µg/mL in assay [2] gave an inhibition of 45%.
Regarding `CO[C@H]1C=CC2=CC(=O)N3CCc4cc5c(cc4[C@]23C1)OCO5`, the IC50 is over 50 µg/mL in assay [1] and 22 µg/mL (≈ 70.7 µM) in assay [3]. Testing at 50 µg/mL in assay [2] gave an inhibition of 37%.
Take `COc1cc2c(cc1O)[C@]13C[C@@H](OC)C=CC1=CCN3CC2` [ERYSOVINE]: the IC50 in assay [1] was 24 µg/mL (≈ 80.2 µM); in assay [3], 14.2 µg/mL (≈ 47.4 µM).

Source of the values: ChEMBL document CHEMBL1139285, “TRAIL-enhancing activity of Erythrinan alkaloids from Erythrina velutina” (Bioorg Med Chem Lett, 2009).
